Only a selection was taken, and hits are over-represented in it overall.
PGC1a Ac signal = compounds raising PGC1a acetylation signal, primary screen, PGC1a modulator project, cell-based, U2OS, AlphaScreen, signal-increasing mode | overnight | activation, % at 15.6 µM | actives 0.21% (n = 350,000) | AID 651723, 2012;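 active = every replicate reaching activation of at least 50%, whatever the mean replicate activation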;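 also: hits raise the AlphaScreen acetylation signal above neutral controls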
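System: Flag-PGC1a/GCN5 U2OS cells | Quantity: 7000 cells/well | Times: Overnight compound treatment, 37 °C | Measured by: AlphaScreen proximity luminescence, anti-acetyl-lysine antibody | Dosing: One concentration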
Active calls of the source: *.

SMILES | PGC1a Ac signal
CN(C)Cc1c(O)ccc2c1O/C(=C\C=C\c1ccccc1)C2=O | 78.7*
Cn1nnnc1Sc1ncnc2scc(-c3ccc[nH]3)c12 | 90.7*
C[C@H]1CCC/C=C/[C@@H]2C[C@H](O)C[C@H]2[C@H](O)[C@H](S(=O)c2ccc(O)cc2)CC(=O)O1 (stereo partly specified) | -66.3
OC(c1cc(C(F)(F)F)nc2c(C(F)(F)F)cccc12)C1CCCCN1 (stereo unspecified) | 78.1*
COc1ccccc1/C=C1\SC(=S)N(CCC(=O)NCCCn2ccnc2)C1=O | 121.5*
CC1(Cc2ccc(Cl)s2)C(=O)Nc2c(Cl)ccc(Cl)c21 (stereo unspecified) | 65.3*
COc1ccc(C(=O)Nc2ccc3c4c(cccc24)CC3)cc1 | -86.3
O=C(CCCCCCC(=O)Nc1ccccc1)NO | -40.0
COC(=O)c1cc(C(=O)N2CCN(c3cccc(Cl)c3)CC2)cc([N+](=O)[O-])c1 | 77.5*
COc1cc(-c2cnc3c(NC=O)cc(-c4ccc(C)cc4)cn23)cc(OC)c1OC | 89.1*
Cc1cc(C)cc(NC(=O)c2ccc([N+](=O)[O-])o2)c1 | 246.5*
CCOC(=O)c1ccc(NC(=O)c2nc(S(=O)(=O)Cc3ccccc3)ncc2Cl)cc1 | 78.0*
CC(C)CC(OC(=O)c1cccs1)C(=O)NCc1ccco1 (stereo unspecified) | 86.5*
O=C(NC(=S)Nc1ccc(CN2CCCCC2)cc1)c1cc2ccccc2o1 | -43.2
CCOC(=O)Cn1cnc2scc(-c3ccccc3)c2c1=O | -42.9
CC(=O)Nc1ccc(C(=O)OC2CCOC2=O)cc1 (stereo unspecified) | -46.9
N#C[C@@H]1[C@H](c2ccccc2C2=CCCCC2)[C@H](CO)N1C(=O)Cc1ccncc1 | -44.7
O=C(COc1ccccc1Cl)Nc1ccc(Cl)cn1 | 98.2*
CNC(=O)c1nnsc1S(=O)c1ccc(Cl)cc1 (stereo unspecified) | 116.7*
O=C(CCl)Nc1ccc(N=Nc2ccccc2)cc1 | 101.3*
Fc1ccc(/C=N/N2CCCCC2)c(F)c1 | -65.9
C[C@H](CO)N1C[C@H](C)[C@@H](CN(C)Cc2cncnc2)Oc2cc(C#CC3CC3)ccc2S1(=O)=O | -49.8
Cc1cc(S(=O)(=O)Nc2ccc3ccccc3c2)c(C)s1 | 58.3*
CC(=O)Nc1ccc(S(=O)(=O)N2CCN(c3ccccn3)CC2)cc1 | -52.8
COc1ccc(-c2[nH]ncc2CN(C)C(C)c2ccon2)cc1F (stereo unspecified) | -79.8
SMILES | PGC1a Ac signal
CC(/C=N/N1CCN(Cc2ccccc2)CC1)=C\c1ccccc1 | -44.2
O=c1c2cccnc2n(-c2ccccc2)n1Cc1ccc(Cl)cc1 | -101.0
CCOC(=O)C1(Cc2cccc(Cl)c2)CCCN(C(=O)c2cccnc2)C1 (stereo unspecified) | -96.7
O=C(Nc1ccc(Nc2ccncc2)cc1)c1ccc([N+](=O)[O-])cc1 | 69.9*
CCOC(=O)C(=Cc1ccc(OCc2ccc([N+](=O)[O-])cc2)c(OC)c1)C(=O)OCC | -57.1
CCn1c(Oc2ccccc2F)nc2c1c(=O)n(C)c(=O)n2C | -40.4
N#C/C(=C(/O)c1cc2ccccc2o1)c1nc2ccccc2s1 | -43.8
C=CC[C@@H](CC(=O)N[C@@H](CO)Cc1ccccc1)C(=O)N[C@@H](COC(=O)[C@@H](CC=C)CC(=O)OC(C)(C)C)Cc1c[nH]c2ccccc12 | 154.7*
CC(C)CCCCCCCCCCCCC(=O)NCC(=O)NC1C(O)C(O)C(Nc2ncnc3nc[nH]c23)OC1C(O)CO (stereo unspecified) | -95.9
CC(=O)Nc1ccc(Oc2sc(C(=O)c3ccccc3)c(N)c2C#N)cc1 | -22.3
CSCC(=O)N1CCCC(CO)(Cc2ccccc2C)C1 (stereo unspecified) | -109.0
CCc1oc2c(C)c(O)ccc2c(=O)c1-c1ccc2ccccc2n1 | -48.5
Cc1nc(Nc2ccc(S(N)(=O)=O)cc2)sc1C(=O)Nc1ccccc1 | -40.5
COc1ccccc1/C=C1\SC(=O)N(CCC(=O)NCCCn2ccnc2)C1=O | 214.0*
O=C(N/N=C/c1ccc([N+](=O)[O-])o1)c1ccc(O)cc1 | 64.4*
CCN1CCN(Cc2ccc(NC(=O)c3cc(NC(=O)c4cncc(-c5ccc(C#N)cc5)c4)cc(OC)c3)cc2C(F)(F)F)CC1 | -85.9
O=CNc1ccc2c(c1)Cc1cc([N+](=O)[O-])ccc1-2 | 54.4*
c1ccc(CN2OCC3Cn4c(nc5ccccc54)C32)cc1 (stereo unspecified) | -40.5
CN(CC(=O)Nc1ccc(F)c(F)c1)S(=O)(=O)c1cccc2nsnc12 | 62.6*
COCCN(C)Cc1nc(C(c2ccccc2)c2ccccc2)no1 | -52.3
COc1cc(/C=C2\COC/C(=C\c3ccc(O)c(OC)c3)C2=O)ccc1O | 89.6*
COc1ccc(OC)c(CN2CCN(C(=O)c3ccc(NS(=O)(=O)c4cccc([N+](=O)[O-])c4)cc3)CC2)c1 | -40.0
COc1ccc(N=C2SC(C(N)=O)CC(=O)N2Cc2ccc3c(c2)OCO3)cc1 (stereo unspecified) | -54.1
C=CCSc1nc2ccccc2n1C(=O)/C=C/c1cc(OC)c(OC)c(OC)c1 | 527.1*
O=C(/C=C/c1cccs1)c1ccc(NC(=O)c2cccc(Br)c2)cc1 | -47.6
SMILES | PGC1a Ac signal
Cc1ccc(S(=O)(=O)N2CCN(S(=O)(=O)c3ccc(C)cc3)C2c2ccccc2)cc1 | 109.8*
CCOC(=O)CS(=O)(=O)c1nc(-c2ccccc2)cc(C(F)(F)F)n1 | -58.2
C=C1C(=O)O[C@H]2[C@H]1[C@@H](O)CC(=C)[C@@H]1CC(=O)[C@@H](C)[C@H]21 | 72.0*
CC(C)(C)C(=O)NC(C(N)=O)=C(Cl)Cl | 65.0*
N#Cc1ccc(C(=O)CSc2nnc(-c3ccc(C(F)(F)F)cn3)s2)cc1 | -47.4
COc1cccc2cc(C(C)N(CCCN3CCOCC3)C(=S)Nc3cc(C)ccc3C)oc12 (stereo unspecified) | -43.8
O=CNCCc1nc2ccccc2n1CCc1ccccc1 | -52.9
CC(C(=O)N1CCc2ccccc2C1)N(c1ccccc1)S(C)(=O)=O (stereo unspecified) | -51.5
COc1ccc(NC(=O)N[C@@H]2CC[C@H](CCn3cc(-c4ccccc4F)nn3)O[C@@H]2CO)cc1 | -48.3
CCc1ccc(Nc2nnc(SCC(=O)Nc3ccc(C(=O)O)cc3)s2)cc1 | -46.1
Cc1ccc(CCC(=O)Nc2ccc(Cl)cc2)o1 | -71.7
O=C(Nc1cccc2c1CCCC2)c1ccccc1Br | -50.3
C[C@H]1CN([C@@H](C)CO)C(=O)c2cc(/C=C/c3ccccc3)cnc2O[C@H]1CN(C)C(=O)CN(C)C | -53.1
Cc1ccc(OCC(=O)N2CC(C)OC(C)C2)c([N+](=O)[O-])n1 (stereo unspecified) | -42.8
CSc1ncccc1C(=O)N1CCN(C(=O)c2ccccc2)CC1 | -43.6
COc1ccccc1-c1ccc([C@@H]2[C@H](CO)N(C(C)=O)C23CN(C(C)=O)C3)cc1 | -58.2
N#Cc1cccc(-c2ccc(C3[C@@H]4CN(Cc5ccccc5F)C[C@H]3N4)cc2)c1 (stereo partly specified) | -47.6
Cc1cc(C=O)c(C)n1-c1ccc(NC2CCCC2)c([N+](=O)[O-])c1 | -50.5
C[C@@H]1CN([C@H](C)CO)C(=O)CCCn2cc(nn2)CO[C@H]1CN(C)C(=O)Nc1ccc(C(F)(F)F)cc1 | -49.2
O=C1CN(C(=O)Cn2ncc(Cl)c(Cl)c2=O)c2ccccc2N1 | 74.0*

Compound activity: PubChem, Broad Institute
